For assay [1], the system named is Spodoptera littoralis. As to the kind of experiment: Insecticidal activity against Spodoptera littoralis larvae assessed as growth inhibition after 5 days. Format: functional, organism-based. The method, boiled down:
(§1)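 Larvae kept 5 days in a moist chamber at 29 °C in darkness, then survival and larval weight compared with a carrier-only control group. Run in triplicate; LC50 (survival) and EC50 (growth) from dose-response curves by probit-log analysis.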

For assay [2], the system named is Spodoptera littoralis. Kind of assay: Insecticidal activity against Spodoptera littoralis larvae assessed as survival rat after 5 days. The class given is functional. Summed up: as §1
In another assay the test system is Lymantria dispar. As to the kind of experiment: Insecticidal activity against Lymantria dispar larvae assessed as mean weight of surviving larvae after 8 days. The class given is functional, organism-based. The method, boiled down:
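Freshly hatched larvae (n = 10) from a laboratory colony reared on wheat germ-casein diet, fed diet spiked with 1 μg – 100 μg/g fresh wt of compound. Kept 8 days in a moist chamber at 26 °C in darkness. Mean weight of surviving larvae compared with controls. Commercial azadirachtin (>96%) as positive control. Three replicates; LC50/EC50 from dose-response curves by probit-log analysis.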

Structures are written as SMILES.

Consider `COc1ccc(C2C(=O)Oc3cc4c(c(OC)c32)OCO4)cc1` (stereo unspecified) [AGLALACTONE], for which the EC50 in the assay on Spodoptera littoralis [1] is above 100 µg/g. Moreover, in the assay with Spodoptera littoralis [2], the LC50 is above 100 µg/g.
With `CC(=O)N(CCCCNC(=O)/C=C/c1ccccc1)C(=O)CCc1ccccc1` [EDULIMIDE], in the assay on Spodoptera littoralis [1], the EC50 is above 250 µg/g. The LC50 in the assay with Spodoptera littoralis [2] was above 250 µg/g.
For `COC(=O)[C@H]1[C@@H](OC(C)=O)[C@@]2(O)c3c(cc4c(c3OC)OCO4)O[C@@]2(c2ccc(OC)cc2)[C@@H]1c1ccccc1`, in that order: 1.2 µg/g and 12.2 µg/g.
The matching figures for `CC(C)(O)C(=O)NC1CCCN1C(=O)/C=C/c1ccccc1` (stereo unspecified) [PIRIFERINOL]: above 250 µg/g and above 250 µg/g.
For `COc1cc(C[C@H]2CO[C@H](c3ccc(O)c(OC)c3)[C@H]2COC(C)=O)ccc1O` [LARICIRESINOL ACETATE], in that order: above 250 µg/g and above 250 µg/g.
Turning to `COC(=O)[C@H]1[C@@H](O)[C@@]2(O)c3c(cc4c(c3OC)OCO4)O[C@@]2(c2ccc(OC)cc2)[C@@H]1c1ccccc1` [PANNELLIN], the values for the EC50 in the assay on Spodoptera littoralis [1] and in the assay on Lymantria dispar were 0.24 µg/g and 1.4 µg/g, respectively. Also, the LC50 in the assay on Spodoptera littoralis [2] amounted to 2.1 µg/g.
For `C/C=C(\C)C(=O)O[C@H]1C[C@@H](OC(C)=O)[C@@]2(C(=O)OC)CO[C@H]3[C@@H](O)[C@@](C)([C@]45O[C@@]4(C)[C@@H]4C[C@H]5O[C@@H]5OC=C[C@@]54O)[C@H]4[C@]1(CO[C@]4(O)C(=O)OC)[C@@H]32` [AZADIRACHTIN A], in that order: 0.11 µg/g, 0.6 µg/g and 6.1 µg/g.

The values above are taken from ChEMBL document CHEMBL1151321, “Bisamides, lignans, triterpenes, and insecticidal Cyclopenta[b]benzofurans from Aglaia species” (J Nat Prod, 1998).
